GSK3beta inhib – inhibitors of human GSK3beta kinase. GST-GSK3beta kinase, ADP-Glo luminescence, 60 min; stronger effect = lower value. activity score (negative = inhibition), % at 10 µM. actives 0.038% (n = 300,000);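 active means more than half of replicate wells score below -50%, meaning over 50% inhibition versus plate controls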;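 further: 0% = median DMSO wells and -100% = median GW8510 positive control wells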
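Test system: GST-tagged human GSK3beta kinase, cell-free; evaluation: activity score scaled between in-plate DMSO and GW8510 controls; measured by: ADP-Glo luminescence; incubation: 60 min reaction, RT; benchmarks: DMSO and 20 µM GW8510; reagent: peptide substrate plus 25 µM ATP (final); medium: Tris/MgCl2 kinase buffer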
CDK5 p35 inh – blocks human CDK5/p35 kinase activity | inhibition, % at 10 µM | actives 0.01% (n = 330,000) | Recombinant CDK5/p35, ADP-Glo luminescence, 60 min;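 active means highest replicate inhibition of at least 50% and at least 75% of replicates reaching 50%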;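 further: plate controls were DMSO neutral control for no effect and GW8510 at 10 µM for full effect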
DYRK1A inh – Dyrk1A (rat) kinase inhibition. ADP-Glo luminescence, NFATc1 peptide. inhibition, % at 12.5 µM. actives 0.43% (n = 310,000); in the data active means inhibition above about 50%;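 further: plate controls were vehicle with enzyme for no effect and no enzyme for full effect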
STK33 kinase inh – human STK33 kinase inhibition; purified STK33, MBP phosphorylation, ADP-Glo luminescence; actives 0.073% (n = 320,000); inhibition, % at 10 µM;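 active means inhibition at or above 25%, using the most active replicate where run in duplicate; inactive means inhibition below 25%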
Target sequence (Q9BYT3 whole entry, looked up): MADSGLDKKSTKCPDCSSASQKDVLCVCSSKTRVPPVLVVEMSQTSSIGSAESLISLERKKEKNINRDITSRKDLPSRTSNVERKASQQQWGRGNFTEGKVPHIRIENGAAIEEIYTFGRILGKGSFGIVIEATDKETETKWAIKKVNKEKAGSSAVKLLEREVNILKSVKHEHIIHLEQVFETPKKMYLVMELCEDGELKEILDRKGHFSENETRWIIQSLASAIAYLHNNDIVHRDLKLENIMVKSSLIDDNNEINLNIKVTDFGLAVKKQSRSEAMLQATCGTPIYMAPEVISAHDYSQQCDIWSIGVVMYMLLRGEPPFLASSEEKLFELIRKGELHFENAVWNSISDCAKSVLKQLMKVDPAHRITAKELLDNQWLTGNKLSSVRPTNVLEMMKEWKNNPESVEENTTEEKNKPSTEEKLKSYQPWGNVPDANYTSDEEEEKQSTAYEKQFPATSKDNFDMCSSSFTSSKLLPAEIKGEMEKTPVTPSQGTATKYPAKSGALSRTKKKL
GSK3A inh – blocks human GSK-3 alpha kinase | inhibition, % at 10 µM | P49840 | ADP-Glo luminescence, 60 min | actives 0.1% (n = 320,000) | AID 2650;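 active means more than half of replicates show inhibition above 20%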;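 further: GST-tagged GSK-3 alpha with peptide substrate and 25 µM ATP; 0% = DMSO neutral wells and 100% = GW8510 positive control wells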
Starred values were filed as active, the others as inactive. The sample as a whole holds a higher share of hits than the screen did.

What do the screens show for `CSc1nc(SCC(=O)NCC2CCCO2)c2c3c(sc2n1)CN(C)CC3` (stereo not drawn)?
GSK3beta inhib: -29.2; STK33 kinase inh: 2.4; GSK3A inh: 57.5*

What do the screens show for `CSc1nc2ncc3c(n2n1)CC1c2ccccc2CCN1C3=O` (stereo not drawn)?
GSK3beta inhib: -26.9; CDK5 p35 inh: -1.7; DYRK1A inh: -0.2; STK33 kinase inh: 0.1; GSK3A inh: 72.2*

What do the screens show for `CCN(CC)Cc1c(C(=O)N/N=C/c2ccncc2)nnn1-c1nonc1N`?
GSK3beta inhib: 2.4; CDK5 p35 inh: 0.3; DYRK1A inh: 9.1; STK33 kinase inh: 3.8; GSK3A inh: 100.8*

How did Cc1ccc(CNC(=O)C2CCN(S(=O)(=O)c3cccc4nonc34)CC2)cc1 do in these assays?
GSK3beta inhib: 5.1; CDK5 p35 inh: -0.8; DYRK1A inh: -2.5; STK33 kinase inh: -0.9; GSK3A inh: -2.0

What do the screens show for `Cc1cccc(-c2nc3ccccc3c3nncn23)c1`?
GSK3beta inhib: -0.1; CDK5 p35 inh: 1.0; DYRK1A inh: 58.1*; STK33 kinase inh: 52.7*; GSK3A inh: 5.3

How did Nc1nonc1-n1nnc(C(=O)N/N=C/c2ccc(O)cc2)c1CN1CCCCCC1 do in these assays?
GSK3beta inhib: -63.9*; CDK5 p35 inh: -0.7; DYRK1A inh: 10.5; STK33 kinase inh: 0.3; GSK3A inh: 83.1*

How did O=C(CCc1ccc(S(=O)(=O)N2CCOCC2)cc1)Nc1ccc(F)c(F)c1F do in these assays?
CDK5 p35 inh: 1.4; DYRK1A inh: 3.6; STK33 kinase inh: -0.5; GSK3A inh: -2.3

How did CCCN(CCC)Cc1c(C(=O)N/N=C/c2ccoc2)nnn1-c1nonc1N do in these assays?
GSK3beta inhib: -58.4*; CDK5 p35 inh: 0.6; DYRK1A inh: -1.2; STK33 kinase inh: 0.9; GSK3A inh: 71.8*

Results for CCCCCCCCCCOC(=O)Cn1c(COc2ccc(Cl)cc2)[n+](C)c2ccccc21 ?
GSK3beta inhib: -15.0; CDK5 p35 inh: 1.3; DYRK1A inh: 3.5; STK33 kinase inh: 31.7*; GSK3A inh: 32.2

What do the screens show for `Cc1ccc(NCC(=O)N=Nc2c(O)[nH]c3ccc([N+](=O)[O-])cc23)cc1`?
GSK3beta inhib: -3.0; STK33 kinase inh: 2.9; GSK3A inh: 0.9

What do the screens show for `COc1ccc2[nH]c(C(=O)O)c(CCN3C(=O)c4ccc(C(=O)O)cc4C3=O)c2c1`?
GSK3beta inhib: -1.7; CDK5 p35 inh: 1.4; DYRK1A inh: 30.5; STK33 kinase inh: 2.0; GSK3A inh: 2.2

How did O=C(O)c1ccc(N=NNc2cccc([N+](=O)[O-])c2)cc1 do in these assays?
GSK3beta inhib: -1.2; CDK5 p35 inh: 1.8; DYRK1A inh: 15.7; STK33 kinase inh: 1.3; GSK3A inh: 4.8

How did NC(=O)C1CCN(C2=C(Cl)C(=O)c3ccccc3C2=O)CC1 do in these assays?
GSK3beta inhib: 0.6; CDK5 p35 inh: 1.2; DYRK1A inh: -0.3; STK33 kinase inh: 0.6; GSK3A inh: -0.1

How did Cc1cc(OCCCCn2ccnc2)cc(C)c1Cl do in these assays?
GSK3beta inhib: 0.5; CDK5 p35 inh: -1.6; DYRK1A inh: 3.9; STK33 kinase inh: 0.1; GSK3A inh: 3.3

What do the screens show for `CC1CCCCN1c1ncnc(N)c1[N+](=O)[O-]` (stereo not drawn)?
GSK3beta inhib: -68.3*; CDK5 p35 inh: 5.2; STK33 kinase inh: 0.3; GSK3A inh: 1.0

What do the screens show for `COc1ccc(CC(=O)Nc2ncc([N+](=O)[O-])s2)cc1OC`?
GSK3beta inhib: -44.5; CDK5 p35 inh: 9.0; DYRK1A inh: 44.4; STK33 kinase inh: -0.7; GSK3A inh: 75.4*

Results for COc1ccccc1NC(=O)CSc1nnc(C2CCCCC2)n1-c1ccccc1 ?
GSK3beta inhib: 7.8; CDK5 p35 inh: -2.0; DYRK1A inh: -2.1; STK33 kinase inh: 1.6; GSK3A inh: 1.2

Results for CN(C)Cc1c(C(=O)N/N=C/c2ccncc2)nnn1-c1nonc1N ?
GSK3beta inhib: -29.2; CDK5 p35 inh: 1.3; DYRK1A inh: 11.5; STK33 kinase inh: 0.2; GSK3A inh: 63.8*

Results for O=C(Nc1ccccc1C(=O)O)c1cccc(C(=O)Nc2ccccc2C(=O)O)c1 ?
GSK3beta inhib: 4.8; CDK5 p35 inh: -1.1; DYRK1A inh: 6.3; STK33 kinase inh: 57.4*; GSK3A inh: -5.3

What do the screens show for `CCN(CC(=O)NCc1ccc(F)cc1)CC(=O)NC1CCCC1`?
GSK3beta inhib: -2.0; CDK5 p35 inh: 0.7; DYRK1A inh: 1.0; STK33 kinase inh: -0.3; GSK3A inh: -1.0

Screening results (PubChem)
